According to ChEMBL document CHEMBL2384906, “Biological activity, design, synthesis and structure activity relationship of some novel derivatives of curcumin containing sulfonamides” (Eur J Med Chem, 2013):
In brackets after ≈: the same amount, converted by molar mass. Activity calls are given as the source filed them. The rule behind the calls is not given here.

Tests used:
Bacillus cereus [1] = experiment: Antimicrobial activity against Bacillus cereus MTCC 7350 assessed as diameter of inhibition zone at 80 uM after 24 hrs by Kirby -Baur disc diffusion method; type: functional
Method in brief: (§1)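 Kirby-Bauer disc diffusion was used. Acetone stocks (160 µM) were serially doubled down to 80, 40 and 20 µM. 4 µL of each went onto 5 mm sterile paper discs, which were dried 30 min at 50 °C. Inoculum was 1.5 × 10⁸ CFU/mL diluted to 3 × 10² CFU/mL, and 50 µL was spread on Mueller-Hinton agar. After 24 h at 37 °C the inhibition-zone diameter was measured. Ciprofloxacin served as positive control.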

Aspergillus flavus [2] = experiment: Antifungal activity against Aspergillus flavus MTCC 1021 after 48 hrs; type: functional; conditions: MTCC 1021, 48 h
Pseudomonas aeruginosa [3] = experiment: Antimicrobial activity against Pseudomonas aeruginosa ATCC 15499 after 24 hrs by broth micro serial dilution method; type: functional; conditions: ATCC 15499, 24 h
Method in brief: (§2)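 This was broth microdilution in autoclaved Mueller-Hinton broth. 150 µL of compound per well was serially diluted […], and 50 µL of test organism was added. Plates were incubated 24 h at 37 °C and optical density was read.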

Salmonella typhi [4] = experiment: Antimicrobial activity against Salmonella typhi ATCC 23564 assessed as diameter of inhibition zone at 20 uM after 24 hrs by Kirby -Baur disc diffusion method; type: functional; conditions: Salmonella enterica subsp. enterica serovar Typhi
Escherichia coli [5] = experiment: Antimicrobial activity against Escherichia coli ATCC 35218 assessed as diameter of inhibition zone at 20 uM after 24 hrs by Kirby -Baur disc diffusion method; type: functional; method in brief: as §1
Trichoderma viride [6] = experiment: Antifungal activity against Trichoderma viride MTCC 1107 after 48 hrs; type: functional; conditions: MTCC 1107, 48 h
Salmonella typhi [7] = experiment: Antimicrobial activity against Salmonella typhi ATCC 23564 after 24 hrs by broth micro serial dilution method; type: functional, Salmonella enterica subsp. enterica serovar Typhi; conditions: Salmonella enterica, ATCC 23564, 24 h
Staphylococcus aureus [8] = experiment: Antimicrobial activity against Staphylococcus aureus ATCC 11632 assessed as diameter of inhibition zone at 40 uM after 24 hrs by Kirby -Baur disc diffusion method; type: functional; method in brief: as §1
Escherichia coli [9] = experiment: Antimicrobial activity against Escherichia coli ATCC 35218 after 24 hrs by broth micro serial dilution method; type: functional; conditions: ATCC 35218, 24 h; method in brief: as §2
Salmonella typhi [10] = experiment: Antimicrobial activity against Salmonella typhi ATCC 23564 assessed as diameter of inhibition zone at 40 uM after 24 hrs by Kirby -Baur disc diffusion method; type: functional, Salmonella enterica subsp. enterica serovar Typhi; conditions: Salmonella enterica, ATCC 23564, 24 h; read-out: DIZ
Trichoderma viride [11] = experiment: Antifungal activity against Trichoderma viride MTCC 1107 assessed as zone of inhibition at 40 uM after 48 hrs by disc diffusion method; type: functional; conditions: MTCC 1107, 48 h, read-out: IZ
Method in brief: (§3)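 Spores from 4-day potato dextrose agar cultures, suspended in sterile water at 1.5 × 10⁵ CFU/mL. 0.2 mL was spread on potato dextrose agar. 5 mm filter-paper discs soaked with test compound were laid on the lawn. Incubation was 48 h at 28 °C, then the inhibition zone was measured in mm. Fluconazole was the positive control and acetone the negative control.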

HeLa = experiment: Cytotoxicity against human HeLa cells after 24 hrs by MTT assay; type: functional, cell-based
Method in brief: (§4)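 The MTT assay seeded 5 × 10⁴ cells per well and grew them 24 h in RPMI 1640 with compound at 2.5–200 µM. Medium without cells was the blank and adriamycin the positive control. MTT was added for 4 h at 37 °C, formazan was solubilised, and absorbance was read at 570 nm. IC50 is the concentration that cuts viability 50% against untreated cells.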

Pseudomonas aeruginosa [12] = experiment: Antimicrobial activity against Pseudomonas aeruginosa ATCC 15499 assessed as diameter of inhibition zone at 20 uM after 24 hrs by Kirby -Baur disc diffusion method; type: functional; method in brief: as §1
Aspergillus niger [13] = experiment: Antifungal activity against Aspergillus niger MTCC 1108 after 48 hrs; type: functional; conditions: MTCC 1108, 48 h
Staphylococcus aureus [14] = experiment: Antimicrobial activity against Staphylococcus aureus ATCC 11632 assessed as diameter of inhibition zone at 20 uM after 24 hrs by Kirby -Baur disc diffusion method; type: functional; method in brief: as §1
Pseudomonas aeruginosa [15] = experiment: Antimicrobial activity against Pseudomonas aeruginosa ATCC 15499 assessed as diameter of inhibition zone at 80 uM after 24 hrs by Kirby -Baur disc diffusion method; type: functional; conditions: ATCC 15499, 24 h, read-out: DIZ; method in brief: as §1
HCT-116 = experiment: Cytotoxicity against human HCT116 cells after 24 hrs by MTT assay; type: functional, cell-based; method in brief: as §4
Staphylococcus aureus [16] = experiment: Antimicrobial activity against Staphylococcus aureus ATCC 11632 assessed as diameter of inhibition zone at 80 uM after 24 hrs by Kirby -Baur disc diffusion method; type: functional; conditions: ATCC 11632, 24 h, read-out: DIZ; method in brief: as §1
Aspergillus niger [17] = experiment: Antifungal activity against Aspergillus niger MTCC 1108 assessed as zone of inhibition at 80 uM after 48 hrs by disc diffusion method; type: functional; method in brief: as §3
Mus musculus = experiment: Antiinflammatory activity in mouse assessed as inhibition of carrageenan-induced increase in paw volume at 200 mg/kg administered 1 hr prior to carrageenan challenge measured after 3 hrs relative to control; type: functional
Method in brief: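 Mice were fasted 2 h and placed in groups of five. Controls received saline i.p. Phenylbutazone was given at 100 mg/kg i.p., curcumin at 200 mg/kg i.p., and derivatives at 200 mg/kg. After 1 h, 0.1 mL of 1% carrageenan in saline was injected subplantar into the right hind paw. Paw volume was followed by plethysmometer for 3 h, and % inhibition was calculated as (Vc − Vt)/Vc × 100.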

Trichoderma viride [18] = experiment: Antifungal activity against Trichoderma viride MTCC 1107 assessed as zone of inhibition at 20 uM after 48 hrs by disc diffusion method; type: functional; method in brief: as §3
Curvularia lunata [19] = experiment: Antifungal activity against Curvularia lunata MTCC 581 assessed as zone of inhibition at 20 uM after 48 hrs by disc diffusion method; type: functional; method in brief: as §3
Escherichia coli [20] = experiment: Antimicrobial activity against Escherichia coli ATCC 35218 assessed as diameter of inhibition zone at 40 uM after 24 hrs by Kirby -Baur disc diffusion method; type: functional; method in brief: as §1
Escherichia coli [21] = experiment: Antimicrobial activity against Escherichia coli ATCC 35218 assessed as diameter of inhibition zone at 80 uM after 24 hrs by Kirby -Baur disc diffusion method; type: functional; conditions: ATCC 35218, 24 h, read-out: DIZ; method in brief: as §1
Salmonella typhi [22] = experiment: Antimicrobial activity against Salmonella typhi ATCC 23564 assessed as diameter of inhibition zone at 80 uM after 24 hrs by Kirby -Baur disc diffusion method; type: functional, Salmonella enterica subsp. enterica serovar Typhi; conditions: Salmonella enterica, ATCC 23564, 24 h; read-out: DIZ
Aspergillus flavus [23] = experiment: Antifungal activity against Aspergillus flavus MTCC 1021 assessed as zone of inhibition at 80 uM after 48 hrs by disc diffusion method; type: functional; method in brief: as §3
Curvularia lunata [24] = experiment: Antifungal activity against Curvularia lunata MTCC 581 assessed as zone of inhibition at 80 uM after 48 hrs by disc diffusion method; type: functional; conditions: MTCC 581, 48 h, read-out: IZ; method in brief: as §3
HepG2 = experiment: Cytotoxicity against human HepG2 cells after 24 hrs by MTT assay; type: functional, cell-based; method in brief: as §4
Bacillus cereus [25] = experiment: Antimicrobial activity against Bacillus cereus MTCC 7350 after 24 hrs by broth micro serial dilution method; type: functional; method in brief: as §2
Staphylococcus aureus [26] = experiment: Antimicrobial activity against Staphylococcus aureus ATCC 11632 after 24 hrs by broth micro serial dilution method; type: functional; conditions: ATCC 11632, 24 h; method in brief: as §2
Pseudomonas aeruginosa [27] = experiment: Antimicrobial activity against Pseudomonas aeruginosa ATCC 15499 assessed as diameter of inhibition zone at 40 uM after 24 hrs by Kirby -Baur disc diffusion method; type: functional; conditions: ATCC 15499, 24 h, read-out: DIZ; method in brief: as §1
Trichoderma viride [28] = experiment: Antifungal activity against Trichoderma viride MTCC 1107 assessed as zone of inhibition at 80 uM after 48 hrs by disc diffusion method; type: functional; conditions: MTCC 1107, 48 h, read-out: IZ; method in brief: as §3
QG-56 = experiment: Cytotoxicity against human QG56 cells after 24 hrs by MTT assay; type: functional, cell-based; method in brief: as §4
Curvularia lunata [29] = experiment: Antifungal activity against Curvularia lunata MTCC 581 assessed as zone of inhibition at 40 uM after 48 hrs by disc diffusion method; type: functional; conditions: MTCC 581, 48 h, read-out: IZ; method in brief: as §3
Curvularia lunata [30] = experiment: Antifungal activity against Curvularia lunata MTCC 581 after 48 hrs; type: functional; conditions: MTCC 581, 48 h

For COc1ccc(NS(=O)(=O)c2ccc(/N=N/c3c(/C=C/c4ccc(O)c(OC)c4)noc3/C=C/c3ccc(O)c(OC)c3)cc2)nn1, the “diameter of the inhibition zone (DIZ)” value (Bacillus cereus [1]) was “inactive”, the MIC (Aspergillus flavus [2]) was over 80 µM and the MIC (Pseudomonas aeruginosa [3]) was 80 µM (≈ 52.5 µg/mL). For the same compound, the “diameter of the inhibition zone (DIZ)” value (Salmonella typhi [4]) was “inactive”, the “diameter of the inhibition zone (DIZ)” value (Escherichia coli [5]) was “inactive” and the MIC (Trichoderma viride [6]) was over 80 µM. The MIC (Salmonella typhi [7]) was 80 µM (≈ 52.5 µg/mL), the “diameter of the inhibition zone (DIZ)” value (Staphylococcus aureus [8]) was “inactive” and the MIC (Escherichia coli [9]) was over 80 µM. For the same compound, the zone of inhibition at 40 µM (Salmonella typhi [10]) was 9 mm, the zone of inhibition at 40 µM (Trichoderma viride [11]) was 9 mm and the IC50 (HeLa) was “Not Active”. For the same compound, the “diameter of the inhibition zone (DIZ)” value (Pseudomonas aeruginosa [12]) was “inactive”, the MIC (Aspergillus niger [13]) was over 80 µM and the “diameter of the inhibition zone (DIZ)” value (Staphylococcus aureus [14]) was “inactive”. For the same compound, the zone of inhibition at 80 µM (Pseudomonas aeruginosa [15]) was 13 mm, the IC50 (HCT-116) was “Not Active” and the zone of inhibition at 80 µM (Staphylococcus aureus [16]) was 10 mm. The “inhibition zone (IZ)” value (Aspergillus niger [17]) was “inactive”, the inhibition in vivo at 200 mg/kg (Mus musculus) was 48.3% and the “inhibition zone (IZ)” value (Trichoderma viride [18]) was “inactive”. For the same compound, the “inhibition zone (IZ)” value (Curvularia lunata [19]) was “inactive”, the “diameter of the inhibition zone (DIZ)” value (Escherichia coli [20]) was “inactive” and the zone of inhibition at 80 µM (Escherichia coli [21]) was 11 mm. For the same compound, the zone of inhibition at 80 µM (Salmonella typhi [22]) was 14 mm, the “inhibition zone (IZ)” value (Aspergillus flavus [23]) was “inactive” and the zone of inhibition at 80 µM (Curvularia lunata [24]) was 11 mm. The IC50 (HepG2) was “Not Active”, the MIC (Bacillus cereus [25]) was “inactive” and the MIC (Staphylococcus aureus [26]) was over 80 µM. For the same compound, the zone of inhibition at 40 µM (Pseudomonas aeruginosa [27]) was 9 mm, the zone of inhibition at 80 µM (Trichoderma viride [28]) was 11 mm and the IC50 (QG-56) was “Not Active”. The zone of inhibition at 40 µM (Curvularia lunata [29]) was 9 mm and the MIC (Curvularia lunata [30]) was over 80 µM.
